# Calb FLC: affects C. albicans growth with fluconazole. hit rate 0.57% among 300,000. growth inhibition, % (test concentration not listed). AID 1979. C. albicans CaCi-2 (fluconazole-resistant clinical isolate) + fluconazole, Alamar Blue growth, 48 h;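 active = growth inhibition above about 58% in most replicates, limit read from the data, passing the limit was not always enough; inconclusive = exactly half the replicates above a set limit; inactive = most replicates below a set limit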;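 note: all wells also contain fluconazole at 8 µg/ml as a sub-toxic cotreatment; 0% = median of DMSO wells and 100% = median of geldanamycin control wells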
# Beta apoptosis: beta cell apoptosis inhibition; INS-1E cytokine-induced death, ATP luminescence, 48 h; percent of positive-control rescue, neutral wells zero; protection from apoptosis, % (concentration not given with the values); hit rate 0.8% among 300,000;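 active = Every replicate reaches about 75%, or at least half do and their mean reaches it too, limit read from the data; inconclusive = At least half of replicates reach the limit but their mean does not; inactive = Under half of replicates reach the limit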;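 note: 0% = cytokine-treated negative control wells and 100% = positive control rescue; higher means more ATP so stronger rescue from cytokine killing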
# T cruzi inh: blocks replication of Trypanosoma cruzi | T. cruzi beta-gal in NIH3T3, luminescence, 90 h | inhibition, % (test concentration not listed) | hit rate 1.4% among 300,000;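 active = mean inhibition across valid replicates above about 55%, limit read from the data; inconclusive = mean below that limit but half or more replicates reach it; inactive = mean below it, under half of replicates reach it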;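 note: signal also drops with host cell toxicity which is not excluded here; 0% = plate median of DMSO wells and 100% = zero luminescence signal; higher percent means less beta-gal luminescence so fewer parasites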
#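 assay system = mouse NIH/3T3 fibroblasts infected with β-gal-expressing T. cruzi Tulahuen C4 | input = 5,000 NIH/3T3 host cells per well | buffer or medium = DMEM plus 2% FBS | timing = 3 h host attachment, then at least 90 h co-culture | measured by = GalScreen luminescence, 60 min | evaluation = luminescence reflecting intracellular parasite burden, expressed as percent inhibition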
# Bfl-1 A1 inh: inhibitors of the anti-apoptotic protein A1, read as caspase activation. MEF A1-2A-BIM cells, Caspase-Glo 3/7 luminescence, 3 h; percent of clofoctol response, vehicle zero. caspase activation, % (test concentration not listed). hit rate 0.066% among 330,000;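 active = over half of replicate activation scores above 10%, or exactly half above 10 with the replicate mean above 10; inconclusive = replicate mean below 10 yet half the replicates above 10; inactive = over half of replicates below 10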
# CSC inhib: blocks cancer stem cells; cancer stem cell-like cells viability, luminescence; inhibition, % at 7.5 µM; hit rate 1.1% among 300,000; in the data active = inhibition above about 75%; inconclusive = no clear call, values can overlap the other calls; tested in HMLE shEcad cells
# H9c2 TAG inh: reduces triacylglycerol accumulation in H9c2 cells | AID 651582 | Nile Red lipid (TAG) fluorescence; cells loaded with 200 µM oleic acid | hit rate 0.66% among 230,000 | inhibition, % at 12.5 µM;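 active = pattern-corrected inhibition of lipid staining of at least 50% with the nuclear-stain viability signal not falling by more than 50%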;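 note: 0% = DMSO wells and 100% = triacsin C control wells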
# * = called active by the depositor; ? = inconclusive; . = no result given. A selection: hits, their analogues and other compounds. The true share with any hit is near 3.1%.
SMILES,Calb FLC,Beta apoptosis,T cruzi inh,Bfl-1 A1 inh,CSC inhib,H9c2 TAG inh
COc1ccc(CNN2CCCCC2C(=O)Nc2ccc(OC)c(OCC(C)C)c2)cc1OC (stereo not given),-4,0,57*,-1,-12,-8
Nc1cc(-c2ccc(OC(F)(F)F)cc2)nn1-c1ccc(Cl)c(Cl)c1,3,-10,5,0,82*,7
CCCOC(=O)/C(=C\c1ccc([N+](=O)[O-])o1)NC(=O)c1ccccc1,89*,-1,51,0,0,-9
CCn1c(SCC(=O)Nc2cc(C)on2)nc2sc3c(c2c1=O)CCCC3,12,82*,-1,-1,-1,.
O=C(NC1CCCCCC1)c1ccc(CS(=O)Cc2cccc(Cl)c2)o1 (stereo not given),-1,-4,4,0,-7,.
c1ccc2nc(-c3nc4ccccc4[nH]3)ccc2c1,-13,43,-17,-7,76*,6
Nc1c2c(nn1-c1ccccc1)CCC2,-11,-2,-5,0,.,.
Cc1onc(-c2ccccc2Cl)c1C(=O)O/N=C(\N)c1ccccc1,-4,5,59*,0,41,.
Cc1ccccc1-c1cc2c(nn1)-c1ccccc1C2=O,-12,7,-1,-12,108*,10
CCOc1cc(/C=C2/SC(=S)N(Cc3ccccc3)C2=O)ccc1O,16,0,-3,-2,76*,-6
CC(Oc1cccc(Cl)c1)C(=O)Nc1cc(S(=O)(=O)N2CCOCC2)ccc1N1CCCCC1 (stereo not given),-1,110*,47,-1,-3,5
CN(CCOc1ccccc1)C(=O)C1CCN(C(=O)c2ccc(F)cc2)CC1,4,.,5,1,0,-20
O=C(CSc1nnnn1-c1cccc(O)c1)NC1CC1,4,-5,-10,1,-10,-1
CCCS(=O)(=O)c1ccc(COC(=O)Cc2ccc([N+](=O)[O-])cc2)cc1,0,-3,2,0,0,-2
CCOC(=O)CCS(=O)(=O)c1nc(-c2ccccc2)cc(C(F)(F)F)n1,3,31,-56,9.7*,100*,74*
COc1ccc(-c2nc(N)ncc2-c2ccc(OC)c(OC)c2)c(O)c1,11,0,7,0,7,.
COc1cccc(S(=O)(=O)NCc2ccc(C(=O)Nc3ccc(Cl)cc3)cc2)c1,-9,3,32,0,?,.
CC1=C(CC[C@@H](C)CO)OC2CC3C4CCC5CC(O)CCC5(C)C4CC(=O)C3(C)C12 (stereo not given in full),87*,-3,9,0,0,.
Cc1ccc(-c2nnc(SCC(=O)N(C)C)nc2-c2ccc(C)cc2)cc1,5,12,7,0,-1,.
CCOc1ccc(CCNC(=O)CN2CCN(Cc3ccc(F)cc3)C2=O)cc1OCC,-3,.,19,0,-7,33
CCN(CC)CCn1c2ccccc2c2cnc(N)c(C#N)c21,35,93*,65*,0,-1,2
Cc1cccc(C(=O)N2CCN(CCNC(=O)C(=O)Nc3ccc(F)cc3)CC2)c1,-3,3,22,0,.,.
CCc1noc(C)c1C(=O)N1CCCC(C(=O)c2cc(F)ccc2OC)C1 (stereo not given),?,-11,55*,0,-3,-6
C/C(=N/Oc1nc(C)cc(C)n1)c1ccc(F)cc1,1,2,-1,0,8,-9
COc1ccc(NC(=O)c2nc[nH]c2C(=O)N[C@@H](CC(C)C)C(=O)OC(C)(C)C)cc1,11,69,35,0,133*,-6
SMILES,Calb FLC,Beta apoptosis,T cruzi inh,Bfl-1 A1 inh,CSC inhib,H9c2 TAG inh
COc1cccc(-c2nnc(NC(=O)c3ccco3)s2)c1,30,-12,-13,2,4,.
Cc1ccc(C)c(N/C(N)=N/c2nc(C)cc(C)n2)c1,13,-8,65*,-2,4,.
O=C(COC(=O)c1c2c(nc3ccccc13)/C(=C\c1cccs1)CCC2)Nc1ccccc1,-6,3,74*,0,101*,.
O=C(CCc1ccc(Oc2cc([N+](=O)[O-])cc([N+](=O)[O-])c2)cc1)NC1CCCC1,-7,7,63*,1,-5,.
CC/C(=C(\c1ccccc1)c1ccc(OCCN(C)C)cc1)c1ccccc1,.,1,8,0,99*,-7
Cc1cccc(N2C(=O)C(Oc3ccc(Cl)cc3Cl)C2C(=O)O)c1C (stereo not given),-5,-3,-9,1,6,.
Cn1cccc1C1CCCN1CC(=O)Nc1ccc(C(N)=O)cc1 (stereo not given),.,-3,.,0,-2,1
CCN1CCN(Cc2ccc(NC(=O)c3ccc(C)c(NC(=O)c4cc(-c5ccc(Br)cc5)n[nH]4)c3)cc2C(F)(F)F)CC1,37,-1,60*,0,?,66*
CC(C)Cn1c(N)c(C(=O)CSc2nc3ccccc3c(=O)n2CCCN2CCOCC2)c(=O)n(C)c1=O,-31,-2,55*,0,-7,.
CCOc1ccc(CN(C(=O)c2oc3ccccc3c2C)C2CCS(=O)(=O)C2)cc1 (stereo not given),101*,1,0,-1,.,.
CCc1cccc2c(C(=O)COC(=O)c3ccccc3)c[nH]c12,0,-4,5,-2,1,.
O=C(Cc1ccsc1)NCC(=O)Nc1ccc(F)c(F)c1,11,-3,-7,0,3,-11
O=[N+]([O-])c1ccc(N2CCN(C(=S)Nc3cccc(F)c3)CC2)cc1,-11,7,-40,1,-3,-27
COc1ccc(C(=O)NCC2(c3ccccc3)CCCC2)c(OC)c1,10,12,21,1,83*,.
Clc1ccc(-c2nnc(-c3ccccc3)c(-c3c[nH]c4ccccc34)n2)cc1,-10,-9,-2,1,-8,21
COc1ccc(CCNCC(O)COc2ccc(Cl)cc2)cc1OC (stereo not given),-1,-13,48,-1,-4,.
COc1ccccc1C(=O)Nc1nc2ccccc2[nH]1,2,93*,11,-9,95*,.
O=C(N/N=C/c1ccc([N+](=O)[O-])o1)C1CCCC1,25,8,72*,0,12,-9
C/C(=N\NC(=O)c1cccs1)c1c(O)cc(C)oc1=O,-6,-6,-4,-1,-2,13
COc1cccc(Nc2nc(C(N)Cc3ccc(F)cc3)cs2)n1 (stereo not given),.,.,.,.,.,20
COc1cc(OC)cc(C(=O)NCCNc2nc3cc(C)cc(C)c3cc2C#N)c1,11,8,6,0,77*,7
C=CCc1cc(Cl)ccc1OCCCn1ccnc1,-17,3,57*,0,3,-16
Cc1cc(Br)ccc1OCC(=O)NNC(=O)Cc1ccccc1,-1,0,-5,0,11,.
O=C(CC1Sc2ccccc2NC1=O)NNc1cccc(Cl)c1Cl (stereo not given),.,.,.,.,.,-13
Cc1cc(C)c2c(c1)/C(=C/C(=O)c1ccc(Br)s1)C(=O)N2,?,-6,46,0,?,.

# Source: PubChem BioAssay
